From paper PMC9340768 (Journal of Medicinal Chemistry, 2022)

Assays:
CD137 [1] = target: T1, CD137 (Homo sapiens, UniProt Q07011+Q96NY8); assay: tumor cell/CD137 reporter coculture assay with other tumor cell lines; type: cell-based
Procedure, shortened: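 A Jurkat reporter line expressing human CD137 and a CD137-responsive luciferase element was cocultured with 10,000 cells of the indicated tumor line, with or without test compound, for 6 h at 37 °C, 5% CO2. Bio-Glo luciferase reagent was then added and luminescence read. Fold induction was calculated as RLU over background wells without test article.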

[2] = tested on: human PBMCs cocultured with HT1376; assay: PBMC/HT1376 coculture cytokine secretion assay; type: cell-based; conditions: anti-CD3 stimulated PBMCs with HT1376
Procedure, shortened: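 Frozen healthy-donor human PBMCs were thawed, washed in PBS with benzonase and resuspended in RPMI with 10% heat-inactivated FBS, HEPES and glutamine. PBMCs (1 × 10^6/mL) were plated with tumor cells (1 × 10^5/mL) at 10:1, stimulated with soluble anti-CD3 OKT3 (100 ng/mL), and given diluted test compound. Incubation was 2 days at 37 °C, 5% CO2. Supernatant IFNγ and IL-2 were measured by Luminex; four-parameter fit, n = 3.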

CD137 [3] = target: T1, CD137; conditions: cited from earlier work
[4] = Pharmacokinetics in Sprague-Dawley rats; conditions: rat, in vivo, iv, 2 mg/kg, CL (mL/min/kg), SD rats, 2 mg/kg IV bolus
CD137 [5] = target: T1, CD137; assay: HT1376/CD137 reporter coculture assay; type: cell-based; conditions: BCY10000 relative to BCY8854

T1 sequence (Q07011 24-255): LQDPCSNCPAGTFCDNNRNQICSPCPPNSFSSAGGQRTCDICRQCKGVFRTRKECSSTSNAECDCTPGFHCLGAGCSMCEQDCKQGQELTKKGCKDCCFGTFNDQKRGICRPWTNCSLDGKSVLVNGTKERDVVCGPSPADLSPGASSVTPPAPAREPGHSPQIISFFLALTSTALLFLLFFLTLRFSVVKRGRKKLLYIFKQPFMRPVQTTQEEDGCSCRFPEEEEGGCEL
T1 sequence (Q96NY8 32-510): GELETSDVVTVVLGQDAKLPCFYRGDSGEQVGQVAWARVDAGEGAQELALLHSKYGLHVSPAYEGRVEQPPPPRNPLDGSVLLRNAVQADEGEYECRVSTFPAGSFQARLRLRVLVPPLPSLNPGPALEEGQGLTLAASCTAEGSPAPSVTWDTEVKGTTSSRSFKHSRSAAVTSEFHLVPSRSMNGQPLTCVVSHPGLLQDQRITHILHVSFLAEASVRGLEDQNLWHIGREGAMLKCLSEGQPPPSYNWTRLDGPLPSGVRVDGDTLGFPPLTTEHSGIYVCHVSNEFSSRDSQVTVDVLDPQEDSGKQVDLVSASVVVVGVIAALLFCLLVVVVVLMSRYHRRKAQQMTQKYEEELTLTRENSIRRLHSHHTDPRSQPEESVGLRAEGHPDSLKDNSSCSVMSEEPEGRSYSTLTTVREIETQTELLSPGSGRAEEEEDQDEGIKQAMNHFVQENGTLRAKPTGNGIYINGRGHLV

With CCCC[C@@H]1NC(=O)[C@H](Cc2ccc(O)cc2)NC(=O)[C@@H]2CCCN2C(=O)[C@H](CC(=O)O)NC(=O)[C@H](C)NC(=O)[C@H](Cc2ccccc2)NC(=O)[C@@H]2CSCCC(=O)N3CN(CN(C3)C(=O)CCSC[C@@H](C(=O)N[C@@H](CNC(=O)CCOCCOCCOCCOCCOCCOCCOCCOCCOCCOCCOCCOCCn3cc(CCC(=O)NCCC(=O)N(C)CC(=O)N(C)CC(=O)N(C)CC(=O)N(C)CC(=O)N(C)CC(=O)N(C)CC(=O)N(C)CC(=O)N(C)CC(=O)N(C)CC(=O)N(C)CC(=O)N[C@H]4CSCCC(=O)N5CN6CN(C5)C(=O)CCSC[C@H](NC(=O)[C@@H](CC(=O)O)NC(=O)[C@H](Cc5cccc7ccccc57)NC(=O)[C@@H]5CCCN5C4=O)C(=O)N[C@@H](CCSC)C(=O)N[C@@H](CCCCNC(=N)N)C(=O)N[C@@H](CC(=O)O)C(=O)N[C@@H](Cc4c[nH]c5ccccc45)C(=O)N[C@@H](CO)C(=O)N[C@@H]([C@@H](C)O)C(=O)N4CCC[C@H]4C(=O)N4C[C@H](O)C[C@H]4C(=O)N[C@@H](Cc4c[nH]c5ccccc45)C(=O)N[C@H](C(N)=O)CSCCC6=O)nn3)C(N)=O)NC1=O)C(=O)CCSC[C@H](NC(=O)[C@H](C)NC(C)=O)C(=O)N[C@@H]([C@@H](C)CC)C(=O)N[C@@H](CCC(=O)O)C(=O)N[C@@H](CCC(=O)O)C(=O)NCC(=O)N[C@@H](CCC(N)=O)C(=O)N[C@@H](Cc1ccc(O)cc1)C(=O)N2 [BCY8854] the “CD137 agonism in coculture with MC38-Nectin-4 or parental MC38” value (CD137 [1]; 6 h treatment, Jurkat CD137 reporter) was “dose-dependent agonism of CD137 was observed only in the presence of the Nectin-4-expressing MC38 clone”, the “concentration above which agonism is reduced (hook effect)” value (CD137 [1]; tumor cell/CD137 reporter coculture) was “above 300 nM” and the “secretion of proinflammatory cytokines IFNγ and IL-2” value (“secretion” for short) [2] was “dose-dependent increase”. For the same compound, the “CD137 agonism in coculture with Nectin-4 null PC3” value (CD137 [3]) was “not with a Nectin-4 null PC3 cell line” and the “CD137 agonism in coculture with HT1376 and NCI-H292” value (CD137 [3]; tumor lines endogenously expressing Nectin-4) was “CD137 agonism was also observed”.
With CCCC[C@@H]1NC(=O)[C@H](Cc2ccc(O)cc2)NC(=O)[C@@H]2CCCN2C(=O)[C@H](CC(=O)O)NC(=O)[C@H](C)NC(=O)[C@H](Cc2ccccc2)NC(=O)[C@@H]2CSCCC(=O)N3CN(CN(C3)C(=O)CCSC[C@@H](C(=O)N[C@@H](CNC(=O)CCc3cn(CCOCCOCCOCCN(CCOCCOCCOCCC(=O)N[C@H]4CSCCC(=O)N5CN6CN(C5)C(=O)CCSC[C@H](NC(=O)[C@@H](CC(=O)O)NC(=O)[C@H](Cc5cccc7ccccc57)NC(=O)[C@@H]5CCCN5C4=O)C(=O)N[C@@H](CCSC)C(=O)N[C@@H](CCCCNC(=N)N)C(=O)N[C@@H](CC(=O)O)C(=O)N[C@@H](Cc4c[nH]c5ccccc45)C(=O)N[C@@H](CO)C(=O)N[C@@H]([C@@H](C)O)C(=O)N4CCC[C@H]4C(=O)N4C[C@H](O)C[C@H]4C(=O)N[C@@H](Cc4c[nH]c5ccccc45)C(=O)N[C@H](C(N)=O)CSCCC6=O)CCOCCOCCOCCn4cc(CCC(=O)NC[C@H](NC(=O)[C@@H]5CSCCC(=O)N6CN7CN(C6)C(=O)CCSC[C@H](NC(=O)[C@H](Cc6ccc(O)cc6)NC(=O)[C@@H]6CCCN6C(=O)[C@@H](C)NC(=O)[C@H](CCC(=O)O)NC(=O)[C@@H]6CCCN6C(=O)[C@H](CC(C)(C)C)NC(=O)[C@@H](NC(C)=O)CSCCC7=O)C(=O)N[C@@H](Cc6ccccc6)C(=O)N[C@@H](C)C(=O)N[C@@H](CC(=O)O)C(=O)N6CCC[C@H]6C(=O)N[C@@H](Cc6ccc(O)cc6)C(=O)N[C@@H](CCCC)C(=O)N5)C(N)=O)nn4)nn3)C(N)=O)NC1=O)C(=O)CCSC[C@H](NC(C)=O)C(=O)N[C@@H](CC(C)(C)C)C(=O)N1CCC[C@H]1C(=O)N[C@@H](CCC(=O)O)C(=O)N[C@H](C)C(=O)N1CCC[C@H]1C(=O)N[C@@H](Cc1ccc(O)cc1)C(=O)N2 [BCY11385] the “secretion” value [2] was “dose-dependent increase”.
With CCCC[C@@H]1NC(=O)[C@H](Cc2ccc(O)cc2)NC(=O)[C@@H]2CCCN2C(=O)[C@H](CC(=O)O)NC(=O)[C@H](C)NC(=O)[C@H](Cc2ccccc2)NC(=O)[C@@H]2CSCCC(=O)N3CN(CN(C3)C(=O)CCSC[C@@H](C(=O)N[C@@H](C)C(N)=O)NC1=O)C(=O)CCSC[C@H](NC(C)=O)C(=O)N[C@@H](CC(C)(C)C)C(=O)N1CCC[C@H]1C(=O)N[C@@H](CCC(=O)O)C(=O)N[C@H](CCCCNC(=O)CCc1cn(CCOCCOCCOCCN(CCOCCOCCOCCC(=O)N[C@H]3CSCCC(=O)N4CN5CN(C4)C(=O)CCSC[C@H](NC(=O)[C@@H](CC(=O)O)NC(=O)[C@H](Cc4cccc6ccccc46)NC(=O)[C@@H]4CCCN4C3=O)C(=O)N[C@@H](CCSC)C(=O)N[C@@H](CCCCNC(=N)N)C(=O)N[C@@H](CC(=O)O)C(=O)N[C@H](Cc3c[nH]c4ccccc34)C(=O)N[C@@H](CO)C(=O)N[C@@H]([C@@H](C)O)C(=O)N3CCC[C@H]3C(=O)N3C[C@H](O)C[C@H]3C(=O)N[C@H](Cc3c[nH]c4ccccc34)C(=O)N[C@H](C(N)=O)CSCCC5=O)CCOCCOCCOCCn3cc(CCC(=O)NCCCC[C@H]4NC(=O)[C@H](CCC(=O)O)NC(=O)[C@@H]5CCCN5C(=O)[C@H](CC(C)(C)C)NC(=O)[C@@H](NC(C)=O)CSCCC(=O)N5CN6CN(C5)C(=O)CCSC[C@H](NC(=O)[C@H](Cc5ccc(O)cc5)NC(=O)[C@@H]5CCCN5C4=O)C(=O)N[C@@H](Cc4ccccc4)C(=O)N[C@@H](C)C(=O)N[C@@H](CC(=O)O)C(=O)N4CCC[C@H]4C(=O)N[C@@H](Cc4ccc(O)cc4)C(=O)N[C@@H](CCCC)C(=O)N[C@H](C(=O)N[C@@H](C)C(N)=O)CSCCC6=O)nn3)nn1)C(=O)N1CCC[C@H]1C(=O)N[C@@H](Cc1ccc(O)cc1)C(=O)N2 [BCY13144] the “secretion” value [2] was “No IL-2 or IFNγ secretion was observed”.
With CCCC[C@@H]1NC(=O)[C@H](Cc2ccc(O)cc2)NC(=O)[C@@H]2CCCN2C(=O)[C@H](CC(=O)O)NC(=O)[C@H](C)NC(=O)[C@H](Cc2ccccc2)NC(=O)[C@@H]2CSCCC(=O)N3CN(CN(C3)C(=O)CCSC[C@@H](C(=O)N[C@@H](CNC(=O)CCOCCOCCOCCOCCOCCOCCOCCOCCOCCOCCOCCOCCn3cc(CCC(=O)NCCC(=O)N(C)CC(=O)N(C)CC(=O)N(C)CC(=O)N(C)CC(=O)N(C)CC(=O)N(C)CC(=O)N(C)CC(=O)N(C)CC(=O)N(C)CC(=O)N(C)CC(=O)N[C@H]4CSCCC(=O)N5CN6CN(C5)C(=O)CCSC[C@H](NC(=O)[C@@H](CC(=O)O)NC(=O)[C@H](Cc5cccc7ccccc57)NC(=O)[C@@H]5CCCN5C4=O)C(=O)N[C@@H](CCSC)C(=O)N[C@@H](CCCCNC(=N)N)C(=O)N[C@@H](CC(=O)O)C(=O)N[C@@H](Cc4c[nH]c5ccccc45)C(=O)N[C@@H](CO)C(=O)N[C@@H]([C@@H](C)O)C(=O)N4CCC[C@H]4C(=O)N4C[C@H](O)C[C@H]4C(=O)N[C@@H](Cc4c[nH]c5ccccc45)C(=O)N[C@H](C(N)=O)CSCCC6=O)nn3)C(N)=O)NC1=O)C(=O)CCSC[C@H](NC(C)=O)C(=O)N[C@@H](CC(C)(C)C)C(=O)N1CCC[C@H]1C(=O)N[C@@H](CCC(=O)O)C(=O)N[C@H](C)C(=O)N1CCC[C@H]1C(=O)N[C@@H](Cc1ccc(O)cc1)C(=O)N2 [BCY10000] the clearance [4] was 19 mL/min/kg, the “secretion” value [2] was “dose-dependent increase” and the “improvement of Emax” value (CD137 [5]) was 1.5 fold. The “improvement of in vitro potency (EC50)” value (CD137 [5]) was “fourfold”.
